Screening data deposited in PubChem by Sanford-Burnham Center for Chemical Genomics.
The list is not random: actives were taken first. Their share in the collection is about 3.9%.
UPR XBP1 act – activators of adaptive arm of unfolded protein response (XBP1); CHO-XBP1 luciferase reporter, IRE1-XBP1 UPR activation, luminescence; percent of tunicamycin response, DMSO as zero; activation, % at 20 µM; hit rate 0.33% among 330,000; AID 463104;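 active = versus positive control, 20 µM dose yields 30% or more activation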;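 also: 100% = tunicamycin at 10 µg/mL and 0% = DMSO only wells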
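assay system = CHO-XBP1 luciferase reporter cells | amount = 1000 cells/well | buffer or medium = F12 plus 10% FBS | compound dosing = single point, 20 µM final compound, 1% DMSO | incubation = 16-18 h cell attachment at 37 °C, then 6 h compound exposure | detection = Steady-Glo luminescence read | controls = tunicamycin 10 µg/mL and vehicle-only wells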
CHOP UPR activ – apoptotic UPR (CHOP) activation; CHO-CHOP luciferase reporter, luminescence; percent of tunicamycin response over DMSO baseline; activation, % at 10 µM; hit rate 0.34% among 330,000;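 active = at 10 µM dose, activation of 40% or more, normalized to positive control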;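 also: 100% = tunicamycin at 10 µg/mL and 0% = DMSO alone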
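System: CHO CHOP reporter cells. Amount: 500 cells per well. Buffer or medium: F12 medium, 10% FBS. Compound dosing: one dose, 10 µM in 0.5% DMSO. Incubation: 6 h compound exposure at 37 °C after overnight seeding. Technique: Steady-Glo luciferase luminescence. Benchmarks: tunicamycin and DMSO controls.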
TIM10 inh – inhibits growth of TIM10 yeast strain | S. cerevisiae TIM10 strain growth, BacTiter-Glo luminescence, 24 h | inhibition, % at 10 µM | hit rate 1.4% among 330,000 | AID 463195;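 active = inhibition of 40% or more at the single tested concentration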;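 also: wild-type TIM10 isogenic control strain grown at permissive 25 °C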
tim23-1 inh – inhibits growth of tim23-1 mutant yeast; S. cerevisiae tim23-1 growth, BacTiter-Glo luminescence, 24 h; inhibition, % at 20 µM; hit rate 1.3% among 330,000; AID 463212;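 active = growth inhibition of the mutant yeast at or above 50%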;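 also: temperature-sensitive mutant grown at 25 °C; plate controls were DMSO-treated mutant yeast for no effect and medium wells lacking yeast for full effect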
tim10-1 inh – growth inhibitors of tim10-1 mutant yeast; S. cerevisiae tim10-1 ts strain growth, BacTiter-Glo, 24 h; inhibition, % at 20 µM; hit rate 2.2% among 330,000; AID 463190;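 active = inhibition of at least 40%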;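 also: mutant grown at 25 °C; 0% = DMSO wells with yeast and 100% = wells holding no yeast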
tim23-1 confirm – confirmation of tim23-1 mutant yeast growth inhibitors; shares compounds with tim23-1 inh; S. cerevisiae tim23-1 growth, BacTiter-Glo luminescence, 24 h; inhibition, % at 20 µM; hit rate 83% among 4,400;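 active = inhibition above about 39% in either of two replicate wells at 20 µM, limit read from the data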;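 also: temperature-sensitive tim23-1 mutant grown at 25 °C; 0% = DMSO wells with yeast and 100% = medium wells without yeast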
The depositor's hits bear a star; / = no result given.

SMILES | UPR XBP1 act | CHOP UPR activ | TIM10 inh | tim23-1 inh | tim10-1 inh | tim23-1 confirm
COC(=O)c1cnn2c1C(=O)N(Cc1cccs1)CC2 | 1 | 1 | 10 | 27 | -1 | /
O=C(/C=C/c1ccccc1Cl)OCC(=O)c1ccc[nH]1 | 4 | 3 | 11 | 53* | 7 | 45*
Cc1ccc(C2(c3ccccc3)NC(=O)N(CC(=O)N3CC(=O)Nc4ccccc43)C2=O)cc1C (centres undefined) | 0 | 0 | 7 | 17 | 11 | /
COc1ccc(CCC(=O)Nc2cccc(Cl)c2)cc1 | -3 | 0 | 33 | 59* | 11 | 65*
O=C(Nc1cccc(NC(=O)c2ccc(-c3cccc(Br)c3)o2)c1)c1ccco1 | -1 | 3 | 19 | 60* | -47 | 43*
COc1ccc(C(=O)NC(=S)N2CCC(C)CC2)cc1Br | -3 | 3 | 28 | 57* | 37 | 37
Cc1cccc(NC(=O)/C(C#N)=C\c2ccc(C(=O)O)cc2)c1 | 2 | 1 | 2 | 0 | 0 | /
CC1CCCC(NC(=O)C2N(CCCN3CCCC3)C(=O)C3C(C(=O)Nc4cccc(Cl)c4)C4C=CC32O4)C1C (centres undefined) | 3 | 0 | -22 | 14 | -1 | /
Cc1ccc(C(=O)NNC(=O)c2ccc3ccccc3c2O)cc1 | -2 | -2 | 4 | 43 | -11 | /
CC(=O)NNC(=O)c1[nH]c2ccc(Cl)cc2c1-c1ccccc1 | 1 | 0 | 20 | 16 | 13 | /
CCOC(=O)Nc1sc2nc(C)cc(C)c2c1-n1cccc1 | -1 | 0 | 13 | 51* | 29 | 29
C=C1c2cccc(OC)c2O[C@H](C(=O)OCC)[C@@H]1CC(CC)CCCC (some centres undefined) | 0 | 1 | 16 | 51* | 27 | 36
COc1ccc(-c2oc3ccccc3c2C#CC(C)(C)O)cc1 | 5 | 1 | 34 | 52* | 19 | 38*
CN(C)C(C(=O)NC1CCCCC1)c1ccc(Cl)cc1 (centres undefined) | -1 | -1 | -16 | -4 | 12 | /
CC/C(=C\C1CCCCC1)C(NP(=O)(c1ccccc1)c1ccccc1)c1ccccc1 (centres undefined) | 5 | 1 | 7 | 9 | 38 | /
O=C1NN=C(c2ccc(Br)cc2)CC1c1ccc(Cl)cc1 (centres undefined) | 0 | 1 | 18 | 60* | 29 | 72*
CSCCC(NC(=O)c1ccccc1)C(=O)N1CCN(C(C)=O)CC1 (centres undefined) | 0 | 1 | -6 | -3 | 1 | /
CCOC(=O)c1c(C=O)c(C)n(Cc2ccc(Cl)cc2)c1C | 0 | 1 | 34 | 63* | 30 | 58*
COC(=O)c1ccc(CNC(=O)C2CCC(=O)N(C3CCCCCC3)C2)cc1 (centres undefined) | -4 | -1 | -1 | 9 | 13 | /
COc1ccc(OC)c(NC(=O)Nc2ccc(Cl)cc2)c1 | 5 | 4 | 28 | 69* | 34 | 67*
COc1ccc(-c2coc3cc(OC)cc(O)c3c2=O)cc1 | 0 | 3 | 17 | 6 | -4 | /
COC(=O)/C=C/c1cccc([C@H]2[C@@H]3C=CC[C@@H](C)[C@@H]3C(=O)N2Cc2ccccc2)c1 | -2 | 2 | 11 | 51* | 24 | 34
O=C(COC(=O)c1ccc(F)cc1Cl)NC1CCCCCCC1 | -1 | 2 | 23 | 51* | 19 | 42*
C=CCS/C(N)=N\N=C\c1cc(Br)cc([N+](=O)[O-])c1O | -2 | -2 | 17 | 55* | 11 | 44*
COc1ccc(C2CC(=O)Oc3cc(O)ccc32)cc1 (centres undefined) | 1 | 1 | 7 | 57* | 2 | 46*
SMILES | UPR XBP1 act | CHOP UPR activ | TIM10 inh | tim23-1 inh | tim10-1 inh | tim23-1 confirm
O=C(c1ccccc1NS(=O)(=O)c1ccc([N+](=O)[O-])cc1[N+](=O)[O-])N1O[C@@H]2C=C[C@H]1C2 | 0 | 5 | 4 | 53* | 28 | 38
Cc1csc2c(N3CCN(C(=S)Nc4ccc(C(F)(F)F)cc4)CC3)ncnc12 | 3 | 0 | 26 | 55* | 25 | 46*
C[C@@H]1C(c2ccc(F)cc2)=NN(c2ccccc2)[C@H]1C(=O)N1CCOC1=O | -2 | 2 | 7 | 53* | 34 | 34
Nc1nnnn1/N=C/c1ccc(F)cc1 | 1 | 0 | -1 | 17 | 27 | /
Cc1cc(C)c(C(=O)COC(=O)C2CC3CCCC(C2)C3=O)c(C)c1 (centres undefined) | 0 | -2 | 19 | 31 | 38 | /
COc1ccccc1[C@@H]1C(c2ccccc2)=NN(c2ccc(Br)cc2)[C@H]1C(=O)N1CCOC1=O | 3 | 4 | 14 | 53* | 21 | 27
Cc1cc(NC(=O)C(C)SCC(=O)OCc2c(Cl)cccc2Cl)no1 (centres undefined) | -4 | -1 | -1 | 29 | 5 | /
O=C1C=C(c2ccc3c(c2)OCO3)C[C@@H](c2ccc(F)cc2)C1 | -1 | 0 | 6 | 21 | 14 | /
Cc1cccc(Oc2coc3cc(OC(=O)c4cncc(Br)c4)ccc3c2=O)c1 | 2 | 3 | 18 | 10 | 8 | /
CCOC(=O)NC(=O)CSc1ccc(S(=O)(=O)N(C)C2CCCCC2)cn1 | -1 | 0 | -15 | 24 | 11 | /
COc1cccc(N2CCN(CC(=O)NC(=O)NC3CCCCC3)CC2)c1 | 0 | 1 | 10 | 20 | 11 | /
COc1ccc(C(CNC(=O)c2cc(S(=O)(=O)N3CCN(c4ccccc4)CC3)ccc2Cl)N(C)C)cc1 (centres undefined) | -2 | 0 | 9 | 16 | 10 | /
CC(C)(C)n1nnnc1C(c1ccc(Cl)cc1)N1CCCc2ccccc21 (centres undefined) | -1 | -1 | 28 | 45 | 37 | /
COc1ccc(C(=O)N/N=C\c2coc3ccccc3c2=O)cc1 | -3 | 1 | 14 | 51* | 13 | 43*
CCOC(=O)c1ccc(NC(=O)CN2C(=O)NC3(CCCCCCC3)C2=O)cc1 | -1 | -1 | 13 | 25 | 12 | /
CCOC(=O)c1sc(NC(=O)c2cccs2)cc1C | 2 | 4 | 34 | 55* | 21 | 78*
NC(N)=N/N=C/c1ccc(OCc2ccccc2)c(OCc2ccccc2)c1 | 0 | 63* | 5 | 60* | -5 | 49*
COc1cc(/C=N/N(c2ccccc2)c2ccccc2)ccc1O | 0 | 6 | 2 | 47 | -5 | /
Cc1nc(-c2cnn(-c3ccccc3)c2)c2cc(C)oc2n1 | 1 | 2 | 34 | 51* | 24 | 45*
CCOc1ccc(-c2nc(N)ncc2-c2ccc(Cl)cc2)c(O)c1 | 0 | 1 | 10 | 54* | 23 | -21
CC[C@@H]1C(c2ccc(F)cc2)=NN(c2ccc(Br)cc2)[C@H]1C(=O)N1CCOC1=O | 4 | 3 | 20 | 58* | 27 | 44*
